{"source": "paper PMC10546485", "about": "(Journal of medicinal chemistry, 2022)", "key": {"[1]": {"target": "human δ opioid receptor expressed in CHO cell lines (Homo sapiens, UniProt P41143)", "sequence (P41143 whole entry)": "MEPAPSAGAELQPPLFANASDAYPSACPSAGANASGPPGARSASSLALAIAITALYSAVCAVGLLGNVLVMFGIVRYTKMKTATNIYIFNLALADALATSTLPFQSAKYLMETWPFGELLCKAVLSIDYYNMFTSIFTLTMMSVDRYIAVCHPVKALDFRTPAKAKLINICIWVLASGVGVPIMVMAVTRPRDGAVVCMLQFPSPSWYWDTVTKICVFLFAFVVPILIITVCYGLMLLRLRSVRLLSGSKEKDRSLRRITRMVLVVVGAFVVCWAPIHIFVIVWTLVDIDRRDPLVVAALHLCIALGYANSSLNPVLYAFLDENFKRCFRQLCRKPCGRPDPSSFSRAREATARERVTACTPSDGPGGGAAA", "assay": "In vitro competitive radioligand binding assay, DOR", "conditions": "ratio of Ki values"}, "CYP3A4": {"system": "CYP3A4", "conditions": "cited from earlier work"}, "[2]": {"target": "DOR (DOR-CHO membrane protein) (Homo sapiens, UniProt P41143)", "sequence (P41143 whole entry)": "as above", "assay": "DOR [35S]-GTPγS functional assay", "assay_type": "biochemical"}, "gastrointestinal transit": {"system": "gastrointestinal transit", "conditions": "MNTX intraperitoneally, morphine 5 mg/kg s.c.; cited from earlier work"}, "male Swiss Webster mice": {"system": "male Swiss Webster mice", "assay": "Carmine red dye assay", "assay_type": "in vivo, mouse", "conditions": "test compound 10 mg/kg oral gavage, morphine 5 mg/kg", "procedure,_shortened": "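Male Swiss Webster mice (5–8 wk, 25–35 g), 5–6 per group, housed singly. Test compound 10 mg/kg or vehicle given p.o. 5 min before morphine 5 mg/kg injection. Twenty min after morphine, 0.2 mL 6% carmine red in 0.5% CMC/ddH₂O given p.o. Time to first red pellet recorded, 6 h cut-off. One-way ANOVA with corrected Dunnett test.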"}, "[3]": {"conditions": "male rats, after oral administration; cited from earlier work"}, "patients": {"system": "patients", "conditions": "long-term study; cited from earlier work"}, "[4]": {"system": "mouse opioid μ receptor expressed in CHO cell lines", "assay": "In vitro competitive radioligand binding assay, MOR", "conditions": "ratio of Ki values", "procedure,_shortened": "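CHO membranes (30 μg) expressing mouse μ or κ, or human δ, opioid receptor were incubated with radioligand and varied test compound in TME (pH 7.4) for 1.5 h at 30 °C, then filtered. Nonspecific binding was defined with 5 μM naltrexone, U50,488 or SNC80.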"}}, "data": [{"smiles": "O=C(Cc1cc[nH]n1)N[C@@H]1CC[C@@]2(O)[C@H]3Cc4ccc(O)c5c4[C@@]2(CCN3CC2CC2)[C@H]1O5", "note": "[Compound 14, 17-Cyclopropylmethyl-3,14β-d/hydroxy-4,5α-epoxy-6β-(3′-pyrazolylacetamldo)morphinan]", "values": [{"measurement": "δ/μ selectivity", "setting": "[1]", "result": "hundreds-fold"}]}, {"smiles": "C=CCN1CC[C@]23c4c5ccc(O)c4O[C@H]2[C@@H](OCCOCCOCCOCCOCCOCCOCCOC)CC[C@@]3(O)[C@H]1C5", "note": "[naloxegol]", "values": [{"measurement": "substrate of CYP3A4", "setting": "CYP3A4", "result": "substrates"}]}, {"smiles": "CC(C)(NC(=O)C1=C(O)[C@@H]2Oc3c(O)ccc4c3[C@@]23CCN(CC2CC2)[C@H](C4)[C@]3(O)C1)c1nc(-c2ccccc2)no1", "note": "[naldemedine]", "values": [{"measurement": "substrate of CYP3A4", "setting": "CYP3A4", "result": "substrates"}]}, {"smiles": "O=C(N[C@@H]1CC[C@@]2(O)[C@H]3Cc4ccc(O)c5c4[C@@]2(CCN3CC2CC2)[C@H]1O5)c1cnc[nH]1", "note": "[Compound 19, 17-Cyclopropylmethyl-3,14β-dlhydroxy-4,5α-epoxy-6β-(5′-imldazolylcarboxamldo)morphinan]", "values": [{"measurement": "EC50", "setting": "[2]", "result": "19.1 ± 5.91", "unit": "nM"}]}, {"smiles": "O=C(N[C@@H]1CC[C@@]2(O)[C@H]3Cc4ccc(O)c5c4[C@@]2(CCN3CC2CC2)[C@H]1O5)c1ncc[nH]1", "note": "[Compound 22, 17-Cyclopropylmethyl-3,14β-dihydroxy-4,5α-epoxy-6β-(2′-imidazolylcarboxamido)morphinan]", "values": [{"measurement": "δ/μ selectivity", "setting": "[1]", "result": "hundreds-fold"}]}, {"smiles": "C[N@+]1(CC2CC2)CC[C@]23c4c5ccc(O)c4O[C@H]2C(=O)CC[C@@]3(O)[C@H]1C5", "note": "[MNTX, methylnaltrexone]", "values": [{"measurement": "block of the antitransit effects of morphine", "setting": "gastrointestinal transit", "result": "effective"}, {"measurement": "reversal of the inhibitory effects of morphine on GI motility", "setting": "male Swiss Webster mice", "result": "no blockage was observed"}, {"measurement": "oral bioavailability", "setting": "[3]", "result": "< 1", "unit": "%"}, {"measurement": "cardiac-related adverse event, share of patients", "setting": "patients", "result": "less than 1%"}]}, {"smiles": "O=C(CCc1cc[nH]n1)N[C@@H]1CC[C@@]2(O)[C@H]3Cc4ccc(O)c5c4[C@@]2(CCN3CC2CC2)[C@H]1O5", "note": "[Compound 15]", "values": [{"measurement": "δ/μ selectivity", "setting": "[1]", "result": "hundreds-fold"}]}, {"smiles": "O=C(Cc1ncc[nH]1)N[C@@H]1CC[C@@]2(O)[C@H]3Cc4ccc(O)c5c4[C@@]2(CCN3CC2CC2)[C@H]1O5", "note": "[Compound 23, 17-Cyclopropylmethyl-3,14β-dihydroxy-4,5α-epoxy-6β-(2′-imidazolylacetamido)morphinan]", "values": [{"measurement": "δ/μ selectivity", "setting": "[1]", "result": "hundreds-fold"}]}, {"smiles": "O=C(Cc1cc[nH]n1)N[C@H]1CC[C@@]2(O)[C@H]3Cc4ccc(O)c5c4[C@@]2(CCN3CC2CC2)[C@H]1O5", "note": "[Compound 2, 17-Cyclopropylmethyl-3,14β-dihydroxy-4,5α-epoxy-6α-(3′-pyrazolylacetamido)morphinan]", "values": [{"measurement": "selectivity for the MOR over both the KOR and DOR", "setting": "[4]", "result": "at least a hundred-fold"}]}, {"smiles": "O=C(Cc1cn[nH]c1)N[C@H]1CC[C@@]2(O)[C@H]3Cc4ccc(O)c5c4[C@@]2(CCN3CC2CC2)[C@H]1O5", "note": "[Compound 5, 17-Cyclopropylmethyl-3,14β-dihydroxy-4,5α-epoxy-6α-(4′-pyrazolylacetamido)morphinan]", "values": [{"measurement": "selectivity for the MOR over both the KOR and DOR", "setting": "[4]", "result": "at least a hundred-fold"}]}]}
